Laboratory results published in paper PMC4471785 (Cancer Science, 2015).
Values belong to the molecule of their own block, whether it stands above or below them.

Tests used:
LAT1 = LAT1 (Homo sapiens, UniProt Q01650); assay: Inhibition of DOX or Asp-DOX uptake into S2-LAT1 cells by amino acids; assay type: cell-based; details: 100 μmol/L amino acid, 2 min; for Inhibition of the uptake of Asp-DOX by amino acids: 20 μmol/L Asp-DOX; for Inhibition of the uptake of DOX by amino acids: 20 μmol/L DOX
LAT1, sequence (Q01650 whole entry): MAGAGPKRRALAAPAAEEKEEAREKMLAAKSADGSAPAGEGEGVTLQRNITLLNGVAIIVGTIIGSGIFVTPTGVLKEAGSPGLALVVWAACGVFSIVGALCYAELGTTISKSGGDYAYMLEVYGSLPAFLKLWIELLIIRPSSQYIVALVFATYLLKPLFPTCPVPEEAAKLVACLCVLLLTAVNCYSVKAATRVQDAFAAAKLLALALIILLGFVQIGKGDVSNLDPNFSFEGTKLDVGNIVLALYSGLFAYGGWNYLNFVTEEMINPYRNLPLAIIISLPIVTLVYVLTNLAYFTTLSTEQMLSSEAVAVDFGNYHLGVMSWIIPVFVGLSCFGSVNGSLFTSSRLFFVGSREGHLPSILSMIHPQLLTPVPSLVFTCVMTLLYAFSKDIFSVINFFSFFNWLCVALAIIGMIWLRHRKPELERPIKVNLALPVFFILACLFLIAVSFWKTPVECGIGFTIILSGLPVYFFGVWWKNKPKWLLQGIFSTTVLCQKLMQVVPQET
LAT1, sequence (P08195 102-630 partner): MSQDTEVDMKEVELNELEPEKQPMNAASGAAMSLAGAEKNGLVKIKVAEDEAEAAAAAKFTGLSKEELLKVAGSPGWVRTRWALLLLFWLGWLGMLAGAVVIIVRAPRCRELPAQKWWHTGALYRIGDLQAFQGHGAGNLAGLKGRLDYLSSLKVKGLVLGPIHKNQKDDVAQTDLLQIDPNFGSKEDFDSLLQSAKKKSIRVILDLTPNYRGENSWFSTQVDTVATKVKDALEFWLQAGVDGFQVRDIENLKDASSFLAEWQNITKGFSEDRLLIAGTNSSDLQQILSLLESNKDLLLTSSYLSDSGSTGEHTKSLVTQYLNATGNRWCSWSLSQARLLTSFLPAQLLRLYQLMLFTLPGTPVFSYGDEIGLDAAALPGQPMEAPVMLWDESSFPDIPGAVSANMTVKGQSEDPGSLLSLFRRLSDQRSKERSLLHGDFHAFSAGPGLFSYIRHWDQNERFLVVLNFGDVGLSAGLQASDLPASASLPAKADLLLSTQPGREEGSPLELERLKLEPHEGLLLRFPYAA
Outline: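 S2-LAT1 cells incubated 2 min with 20 μmol/L test compound, with or without 100 μmol/L Leu, Met, Phe, Asp, Glu or Gly. Uptake stopped by three cold DPBS washes. Internalised drug extracted with methanol and quantified by HPLC.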

[1] = Pharmacokinetics in healthy mice; assay type: in vivo
Outline: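 Healthy mice dosed 5 mg/kg via tail vein. Retrobulbar blood taken at 0, 2, 5, 10, 15, 30 min, 1, 2 and 4 h, mixed with 0.5 mM EDTA-PBS and spun at 1750 g for 15 min. Supernatant extracted with methanol, dried under nitrogen, reconstituted in mobile phase and analysed by HPLC. AUC0−t by non-compartmental i.v. bolus model.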

H1299 (LAT1-negative) = assay: Cellular uptake in vitro, H1299; assay type: cell-based, human; details: 2 h
Outline: (§1)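 HepG2 or H1299 cells seeded at 1.5 × 10^5/well and grown 48 h. Then exposed to test compound at 0, 10, 20 or 50 μg/mL in serum-free medium for 2 h at 37°C, 5% CO2. Rinsed three times with cold DPBS and imaged by fluorescence (excitation 475 nm, 580 nm). Cells then extracted with methanol and sonicated 10 min; supernatant quantified by HPLC/MS.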

HepG2 (LAT1-positive) = assay: Cellular uptake in vitro, HepG2; assay type: cell-based, human; details: 2 h
Outline: as §1

H1299 tumors [2] = assay: Biodistribution in H1299 tumor-bearing mice; assay type: in vivo; details: H1299 models; DOX versus Asp-DOX; 5 mg/kg i.v.; 1 h
[3] = tested on: MDR1-overexpressing MDCK cells; assay: Bidirectional transport assay; assay type: in vitro ADME; details: 50 μg/mL
Outline: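 MDCK-MDR1 cells grown in high-glucose DMEM with 10% FBS. Seeded at 2 × 10^5 cells per 1.12 cm2 on polycarbonate Transwell inserts (0.4-μm pores) and used after about 7 days. TEER checked first. After 20 min equilibration in HBSS with 25 mM HEPES, 50 μg/mL test compound was added to the apical or basolateral donor side at 37°C with 60 rpm shaking. Receiver sampled at 60 min for HPLC-fluorescence. PDR = Papp(B–A)/Papp(A–B); n = 3.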

HepG2 tumors = assay: Biodistribution in HepG2 tumor-bearing mice; assay type: in vivo; details: HepG2 models; DOX-treated versus Asp-DOX-treated mice; 5 mg/kg i.v.; 1 h
Outline: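 Male nude mice ([…], 4 weeks, 18–22 g) implanted s.c. above the right femoral joint with 1.0 × 107 HepG2, HCT116 or H1299 cells in 0.1 mL PBS, 3–5 per line. On day 20, with tumours about 100 mm3, 5 mg/kg given i.v. Killed 1 h later; tissues frozen in liquid nitrogen. Homogenates extracted twice with methanol (1-naphthol internal standard) for HPLC/MS; reported as % injected dose/g tissue.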

H1299 tumors [4] = assay: Therapy study, H1299 tumor model; assay type: in vivo, mice; details: 5 mg/kg i.v. twice a week
Outline: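 Nude mice bearing s.c. HepG2 or H1299 xenografts, set up as in the biodistribution model, split into three groups once tumours reached 100 mm3. Groups given saline, doxorubicin or test compound at 5 mg/kg i.v. twice a week. Tumours measured twice weekly; volume = length × width²/2; volumes compared after 21 days of treatment.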

[5] = tested on: H1299 (human non-small cell lung carcinoma cell line); assay: MTT cytotoxicity, H1299; assay type: cell-based; details: 48 h
Outline: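 Cells maintained in DMEM or RPMI-1640 with 10% FBS, penicillin and streptomycin at 37°C, 5% CO2. Seeded at 2000–4000 cells/well and grown 48 h, then exposed to test compound at 10, 20 or 50 μg/mL for 48 h. MTT (5 mg/mL stock, 20 μL per 100 μL) added for 2 h; absorbance read at 492 nm. Six repeats; inhibition rate computed from mean values.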

Compound: COc1cccc2c1C(=O)c1c(O)c3c(c(O)c1C2=O)C[C@@](O)(C(=O)CO)C[C@@H]3O[C@H]1C[C@H](N)[C@H](O)[C@H](C)O1 [DOX, doxorubicin]
t1/2 ([1]; 5 mg/kg i.v. (tail vein), blood): 15.12 min
AUC0−t ([1]; 5 mg/kg i.v., 0-4 h): 158.894 µg·min/mL
Uptake (H1299 (LAT1-negative); dose 10 μg/mL): 0.20 ± 0.059 µg/mL
Uptake (H1299 (LAT1-negative); dose 20 μg/mL): 0.33 ± 0.019 µg/mL
Uptake (H1299 (LAT1-negative); dose 50 μg/mL): 0.69 ± 0.055 µg/mL
Uptake (HepG2 (LAT1-positive); dose 10 μg/mL): 0.21 ± 0.030 µg/mL
Uptake (HepG2 (LAT1-positive); dose 20 μg/mL): 0.44 ± 0.032 µg/mL
Uptake (HepG2 (LAT1-positive); dose 50 μg/mL): 0.70 ± 0.079 µg/mL
Drug levels in tissues (H1299 tumors [2]): higher than that of Asp-DOX in all tissues
PDR (efflux rate, Papp(B–A):Papp(A–B)) [3]: 13.01 ± 1.425
Papp A–B ([3]; apical to basolateral, 60 min): 0.53 ± 0.093 10^−6 cm/s
Papp B–A ([3]; basolateral to apical, 60 min): 6.63 ± 0.328 10^−6 cm/s
Drug levels in heart, liver, and lung (HepG2 tumors): significantly higher
Antitumor effect (H1299 tumors [4]): stronger than that of Asp-DOX and saline
IC50 [5]: 36.51 μg/ml μg/mL

Compound: NCC(=O)O [Gly]
Inhibition of the uptake of Asp-DOX by amino acids (LAT1): no inhibition
Inhibition of the uptake of DOX by amino acids (LAT1): neither 100 μmol/L Leu, Met, or Phe, nor 100 μmol/L Ala, Glu, or Gly inhibited

Compound: N[C@@H](CCC(=O)O)C(=O)O [Glu]
Inhibition of the uptake of Asp-DOX by amino acids (LAT1): no inhibition
Inhibition of the uptake of DOX by amino acids (LAT1): neither 100 μmol/L Leu, Met, or Phe, nor 100 μmol/L Ala, Glu, or Gly inhibited

Compound: C[C@H](N)C(=O)O [Ala]
Inhibition of the uptake of Asp-DOX by amino acids (LAT1): no inhibition
Inhibition of the uptake of DOX by amino acids (LAT1): neither 100 μmol/L Leu, Met, or Phe, nor 100 μmol/L Ala, Glu, or Gly inhibited

Second part, led by results:

Inhibition of the uptake of Asp-DOX by amino acids (LAT1): strongly inhibited
Compound: N[C@@H](Cc1ccccc1)C(=O)O [Phe, phenylalanine]
Inhibition of the uptake of DOX by amino acids (LAT1): neither 100 μmol/L Leu, Met, or Phe, nor 100 μmol/L Ala, Glu, or Gly inhibited

Inhibition of the uptake of Asp-DOX by amino acids (LAT1): strongly inhibited
Compound: CC(C)C[C@H](N)C(=O)O [Leu, leucine]
Inhibition of the uptake of DOX by amino acids (LAT1): neither 100 μmol/L Leu, Met, or Phe, nor 100 μmol/L Ala, Glu, or Gly inhibited

Inhibition of the uptake of Asp-DOX by amino acids (LAT1): strongly inhibited
Compound: CSCC[C@H](N)C(=O)O [Met, methionine]
Inhibition of the uptake of DOX by amino acids (LAT1): neither 100 μmol/L Leu, Met, or Phe, nor 100 μmol/L Ala, Glu, or Gly inhibited
